The record followed here is ChEMBL document CHEMBL5653631, “A Potent and Selective ULK1 Inhibitor Suppresses Autophagy and Sensitizes Cancer Cells to Nutrient Stress” (iScience, 2018).

Experiment [1] concerns the target RAC-alpha serine/threonine-protein kinase (Homo sapiens) (UniProt P31749). As to the kind of experiment: Inhibition of human recombinant AKT1 at 15 nM related to control ULK1.
For experiment [2], the target named is T1, Serine/threonine-protein kinase haspin (Homo sapiens) (UniProt Q8TF76).
T1 sequence (whole entry): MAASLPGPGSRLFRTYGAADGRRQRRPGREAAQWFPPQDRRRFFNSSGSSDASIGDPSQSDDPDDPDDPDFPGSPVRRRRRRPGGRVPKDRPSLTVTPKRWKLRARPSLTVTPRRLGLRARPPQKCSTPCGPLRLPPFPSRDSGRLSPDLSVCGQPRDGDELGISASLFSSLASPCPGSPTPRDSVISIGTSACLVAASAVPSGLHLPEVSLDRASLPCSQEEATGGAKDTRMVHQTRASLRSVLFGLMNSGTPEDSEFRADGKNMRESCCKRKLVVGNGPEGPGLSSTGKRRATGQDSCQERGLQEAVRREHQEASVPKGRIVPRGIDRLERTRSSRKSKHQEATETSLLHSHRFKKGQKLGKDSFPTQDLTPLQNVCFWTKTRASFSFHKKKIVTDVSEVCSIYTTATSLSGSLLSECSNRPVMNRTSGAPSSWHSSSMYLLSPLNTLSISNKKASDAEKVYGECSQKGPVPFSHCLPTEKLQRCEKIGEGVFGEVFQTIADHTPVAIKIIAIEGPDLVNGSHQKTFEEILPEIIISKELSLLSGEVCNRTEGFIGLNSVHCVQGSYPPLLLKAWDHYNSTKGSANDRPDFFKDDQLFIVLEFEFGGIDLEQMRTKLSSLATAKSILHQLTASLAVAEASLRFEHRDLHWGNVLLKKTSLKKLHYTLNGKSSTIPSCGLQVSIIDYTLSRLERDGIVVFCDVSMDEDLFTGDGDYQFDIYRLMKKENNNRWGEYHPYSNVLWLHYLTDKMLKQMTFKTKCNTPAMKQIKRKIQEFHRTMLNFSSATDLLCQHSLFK
Put plainly: Inhibition of human recombinant Haspin at 15 nM in presence of ATP by radiometric assay relative to control.

The target of experiment [3] is Leucine-rich repeat serine/threonine-protein kinase 2 (Homo sapiens) (UniProt Q5S007). Put plainly: Inhibition of human recombinant LRRK2 at 15 nM related to control ULK1.
Leucine-rich repeat serine/threonine-protein kinase 2 (Homo sapiens), sequence (Q5S007 whole entry): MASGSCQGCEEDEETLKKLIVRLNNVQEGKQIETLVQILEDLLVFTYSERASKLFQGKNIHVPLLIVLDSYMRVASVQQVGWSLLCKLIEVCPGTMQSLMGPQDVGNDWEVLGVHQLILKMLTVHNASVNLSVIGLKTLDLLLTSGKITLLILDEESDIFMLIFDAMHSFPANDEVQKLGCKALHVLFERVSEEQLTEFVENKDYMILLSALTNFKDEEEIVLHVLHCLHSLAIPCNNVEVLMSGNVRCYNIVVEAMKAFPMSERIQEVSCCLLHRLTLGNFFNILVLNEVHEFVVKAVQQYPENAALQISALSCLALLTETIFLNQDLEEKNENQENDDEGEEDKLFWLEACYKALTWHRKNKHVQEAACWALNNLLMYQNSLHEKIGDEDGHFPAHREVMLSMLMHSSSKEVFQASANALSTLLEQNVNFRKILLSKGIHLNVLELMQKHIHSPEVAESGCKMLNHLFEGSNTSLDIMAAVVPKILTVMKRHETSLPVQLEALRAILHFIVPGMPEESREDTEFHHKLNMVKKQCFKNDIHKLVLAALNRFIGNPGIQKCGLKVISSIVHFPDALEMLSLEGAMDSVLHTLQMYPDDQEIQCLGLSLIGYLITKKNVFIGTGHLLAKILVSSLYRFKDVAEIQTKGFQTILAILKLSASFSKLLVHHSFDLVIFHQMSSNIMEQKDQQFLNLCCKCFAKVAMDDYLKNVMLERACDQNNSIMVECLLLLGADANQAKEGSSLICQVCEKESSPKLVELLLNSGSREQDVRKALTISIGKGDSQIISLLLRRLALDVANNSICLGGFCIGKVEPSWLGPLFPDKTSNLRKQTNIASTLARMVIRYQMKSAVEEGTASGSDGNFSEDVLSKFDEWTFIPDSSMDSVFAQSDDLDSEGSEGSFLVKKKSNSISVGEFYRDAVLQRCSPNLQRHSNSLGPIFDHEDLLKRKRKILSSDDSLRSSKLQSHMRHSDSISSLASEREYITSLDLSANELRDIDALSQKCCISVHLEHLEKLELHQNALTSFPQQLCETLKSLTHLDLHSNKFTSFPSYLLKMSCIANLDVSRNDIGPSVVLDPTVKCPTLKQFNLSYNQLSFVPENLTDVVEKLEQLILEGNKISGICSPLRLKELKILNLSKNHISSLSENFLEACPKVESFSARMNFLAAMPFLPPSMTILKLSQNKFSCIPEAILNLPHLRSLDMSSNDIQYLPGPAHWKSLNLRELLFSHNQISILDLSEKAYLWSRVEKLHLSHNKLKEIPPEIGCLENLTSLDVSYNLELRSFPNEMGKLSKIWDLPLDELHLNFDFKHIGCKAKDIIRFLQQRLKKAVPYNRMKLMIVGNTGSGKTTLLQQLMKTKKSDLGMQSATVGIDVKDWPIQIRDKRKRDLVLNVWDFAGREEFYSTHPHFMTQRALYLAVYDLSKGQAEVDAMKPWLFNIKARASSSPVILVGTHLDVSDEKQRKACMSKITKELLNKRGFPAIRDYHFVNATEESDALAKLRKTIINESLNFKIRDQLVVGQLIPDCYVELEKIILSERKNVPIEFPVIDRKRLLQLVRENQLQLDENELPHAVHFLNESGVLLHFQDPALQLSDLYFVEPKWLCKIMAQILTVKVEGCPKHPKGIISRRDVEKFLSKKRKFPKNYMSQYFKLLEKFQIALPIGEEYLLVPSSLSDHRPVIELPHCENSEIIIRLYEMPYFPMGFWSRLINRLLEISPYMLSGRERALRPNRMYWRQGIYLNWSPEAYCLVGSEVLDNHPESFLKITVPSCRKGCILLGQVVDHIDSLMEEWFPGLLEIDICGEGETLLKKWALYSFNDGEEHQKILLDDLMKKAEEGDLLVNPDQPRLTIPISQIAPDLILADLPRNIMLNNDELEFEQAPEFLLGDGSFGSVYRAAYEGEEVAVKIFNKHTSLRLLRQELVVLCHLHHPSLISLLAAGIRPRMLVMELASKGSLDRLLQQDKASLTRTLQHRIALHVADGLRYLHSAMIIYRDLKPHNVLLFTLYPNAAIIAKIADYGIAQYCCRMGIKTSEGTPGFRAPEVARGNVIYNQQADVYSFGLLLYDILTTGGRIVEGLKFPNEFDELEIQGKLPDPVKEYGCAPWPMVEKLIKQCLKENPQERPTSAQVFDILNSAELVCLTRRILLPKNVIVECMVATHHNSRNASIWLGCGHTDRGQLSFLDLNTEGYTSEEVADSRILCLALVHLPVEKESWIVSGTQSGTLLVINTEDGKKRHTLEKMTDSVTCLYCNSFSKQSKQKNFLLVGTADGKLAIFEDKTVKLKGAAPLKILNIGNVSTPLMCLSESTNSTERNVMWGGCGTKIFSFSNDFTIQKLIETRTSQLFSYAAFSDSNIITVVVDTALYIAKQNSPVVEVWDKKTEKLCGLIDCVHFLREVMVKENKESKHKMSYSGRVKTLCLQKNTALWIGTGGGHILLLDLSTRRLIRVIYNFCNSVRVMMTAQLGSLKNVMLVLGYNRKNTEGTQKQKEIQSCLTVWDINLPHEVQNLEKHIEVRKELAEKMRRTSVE
Experiment [4] addresses Ephrin type-A receptor 7 (Homo sapiens) (UniProt Q15375). Put plainly: Inhibition of human recombinant EphA7 at 15 nM related to control ULK1.
Experiment [5] deals with eIF-2-alpha kinase GCN2 (Homo sapiens) (UniProt Q9P2K8). As to the kind of experiment: Inhibition of human recombinant GCN2 at 15 nM related to control ULK1.
For experiment [6], the target named is Serine/threonine-protein kinase ATR (Homo sapiens) (UniProt Q13535). Put plainly: Inhibition of human recombinant ATR at 15 nM in presence of ATP by radiometric assay relative to control. Summed up: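 Panel of 327 recombinant human kinases, each assayed in vitro by radiometric activity assay in duplicate at a single inhibitor concentration per compound, chosen with reference to its ULK1 inhibition. Activity remaining was expressed as percent of vehicle control, and percent inhibition was calculated as 100 minus percent activity remaining.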

Experiment [7] concerns the target T2, Serine/threonine-protein kinase 3 (Homo sapiens) (UniProt Q13188).
T2 sequence (whole entry): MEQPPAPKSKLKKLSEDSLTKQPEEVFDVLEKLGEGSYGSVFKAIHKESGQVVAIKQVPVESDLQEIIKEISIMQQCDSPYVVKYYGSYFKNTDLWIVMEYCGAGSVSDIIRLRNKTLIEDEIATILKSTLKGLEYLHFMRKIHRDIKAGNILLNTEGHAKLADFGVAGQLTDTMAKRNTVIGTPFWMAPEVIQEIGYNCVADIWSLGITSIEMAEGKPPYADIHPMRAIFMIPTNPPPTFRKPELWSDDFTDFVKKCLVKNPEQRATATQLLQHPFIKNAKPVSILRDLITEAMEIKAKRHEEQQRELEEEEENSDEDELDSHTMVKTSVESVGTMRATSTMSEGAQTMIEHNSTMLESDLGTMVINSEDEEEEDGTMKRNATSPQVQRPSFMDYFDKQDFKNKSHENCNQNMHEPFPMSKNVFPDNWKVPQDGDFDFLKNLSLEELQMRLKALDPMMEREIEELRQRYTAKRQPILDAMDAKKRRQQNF
Put plainly: Inhibition of human recombinant MST2 at 40 nM in presence of ATP by radiometric assay relative to control.

Experiment [8] deals with Calcium/calmodulin-dependent protein kinase type 1D (Homo sapiens) (UniProt Q8IU85). Put plainly: Inhibition of human recombinant CaMK1d at 40 nM related to control ULK1.
Calcium/calmodulin-dependent protein kinase type 1D (Homo sapiens), sequence (Q8IU85 whole entry, looked up): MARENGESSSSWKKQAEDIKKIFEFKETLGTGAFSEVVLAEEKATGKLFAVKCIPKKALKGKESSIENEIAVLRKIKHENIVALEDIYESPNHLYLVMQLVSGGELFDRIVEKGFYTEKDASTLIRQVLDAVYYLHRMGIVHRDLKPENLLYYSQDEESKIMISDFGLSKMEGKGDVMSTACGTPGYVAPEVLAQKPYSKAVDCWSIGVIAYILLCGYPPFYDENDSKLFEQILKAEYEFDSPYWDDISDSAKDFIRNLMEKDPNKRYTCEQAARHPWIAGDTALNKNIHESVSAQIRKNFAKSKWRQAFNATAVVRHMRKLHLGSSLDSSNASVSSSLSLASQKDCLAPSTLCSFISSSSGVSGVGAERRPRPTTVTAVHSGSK
In experiment [9] the target is Calcium/calmodulin-dependent protein kinase type 1B (Homo sapiens) (UniProt Q6P2M8). As to the kind of experiment: Inhibition of human recombinant CaMK1b at 40 nM related to control ULK1.
Calcium/calmodulin-dependent protein kinase type 1B (Homo sapiens), sequence (Q6P2M8 whole entry): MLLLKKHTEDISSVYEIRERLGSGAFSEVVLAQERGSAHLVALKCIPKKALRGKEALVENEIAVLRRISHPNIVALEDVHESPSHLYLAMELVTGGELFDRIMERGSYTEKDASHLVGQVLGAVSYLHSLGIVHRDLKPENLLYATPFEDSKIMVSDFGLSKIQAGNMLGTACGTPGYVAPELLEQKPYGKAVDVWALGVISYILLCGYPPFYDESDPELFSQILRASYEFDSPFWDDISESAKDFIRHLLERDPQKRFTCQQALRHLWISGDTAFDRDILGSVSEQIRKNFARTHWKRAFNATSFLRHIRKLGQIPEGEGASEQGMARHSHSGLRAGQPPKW
The target in experiment [10] is Maternal embryonic leucine zipper kinase (Homo sapiens) (UniProt Q14680). Put plainly: Inhibition of human recombinant MELK at 40 nM in presence of ATP by radiometric assay relative to control.
Maternal embryonic leucine zipper kinase (Homo sapiens), sequence (Q14680 whole entry, looked up, canonical isoform): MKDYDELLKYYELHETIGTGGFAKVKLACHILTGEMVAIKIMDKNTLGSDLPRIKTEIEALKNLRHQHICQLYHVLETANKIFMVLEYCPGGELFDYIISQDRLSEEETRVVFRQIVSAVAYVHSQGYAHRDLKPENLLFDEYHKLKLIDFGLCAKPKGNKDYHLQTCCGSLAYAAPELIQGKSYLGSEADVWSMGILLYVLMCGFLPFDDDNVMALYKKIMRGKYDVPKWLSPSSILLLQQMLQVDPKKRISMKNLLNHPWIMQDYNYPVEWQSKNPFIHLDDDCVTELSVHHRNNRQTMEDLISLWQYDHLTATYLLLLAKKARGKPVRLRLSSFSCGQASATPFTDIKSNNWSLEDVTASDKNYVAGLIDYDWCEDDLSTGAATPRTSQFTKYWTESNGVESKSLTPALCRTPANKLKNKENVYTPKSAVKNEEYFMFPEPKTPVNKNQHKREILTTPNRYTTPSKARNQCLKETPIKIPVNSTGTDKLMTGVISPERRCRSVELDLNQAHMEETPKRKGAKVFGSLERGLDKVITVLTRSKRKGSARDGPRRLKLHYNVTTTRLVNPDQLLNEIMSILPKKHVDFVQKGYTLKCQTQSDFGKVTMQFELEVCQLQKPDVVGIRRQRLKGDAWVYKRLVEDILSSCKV
Experiment [11] concerns the target Casein kinase I isoform gamma-2 (Homo sapiens) (UniProt P78368). Put plainly: Inhibition of human recombinant CK1g2 at 500 nM related to control ULK1.
Experiment [12] deals with T3, Phosphorylase b kinase gamma catalytic chain, liver/testis isoform (Homo sapiens) (UniProt P15735).
T3 sequence (whole entry): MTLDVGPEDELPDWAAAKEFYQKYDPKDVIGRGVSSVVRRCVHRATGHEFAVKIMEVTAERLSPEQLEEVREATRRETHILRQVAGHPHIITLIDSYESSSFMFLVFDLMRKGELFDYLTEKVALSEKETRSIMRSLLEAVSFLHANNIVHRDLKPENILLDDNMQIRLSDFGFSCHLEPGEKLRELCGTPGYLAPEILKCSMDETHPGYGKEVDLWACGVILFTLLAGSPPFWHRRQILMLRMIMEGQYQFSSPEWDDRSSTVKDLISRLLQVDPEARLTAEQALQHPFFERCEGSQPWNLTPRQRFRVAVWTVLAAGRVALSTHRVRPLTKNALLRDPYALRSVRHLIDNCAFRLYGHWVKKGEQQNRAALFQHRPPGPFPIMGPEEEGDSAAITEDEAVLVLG
Put plainly: Inhibition of human recombinant PHKg2 at 500 nM in presence of ATP by radiometric assay relative to control.

RAC-alpha serine/threonine-protein kinase (Homo sapiens), sequence (P31749 whole entry): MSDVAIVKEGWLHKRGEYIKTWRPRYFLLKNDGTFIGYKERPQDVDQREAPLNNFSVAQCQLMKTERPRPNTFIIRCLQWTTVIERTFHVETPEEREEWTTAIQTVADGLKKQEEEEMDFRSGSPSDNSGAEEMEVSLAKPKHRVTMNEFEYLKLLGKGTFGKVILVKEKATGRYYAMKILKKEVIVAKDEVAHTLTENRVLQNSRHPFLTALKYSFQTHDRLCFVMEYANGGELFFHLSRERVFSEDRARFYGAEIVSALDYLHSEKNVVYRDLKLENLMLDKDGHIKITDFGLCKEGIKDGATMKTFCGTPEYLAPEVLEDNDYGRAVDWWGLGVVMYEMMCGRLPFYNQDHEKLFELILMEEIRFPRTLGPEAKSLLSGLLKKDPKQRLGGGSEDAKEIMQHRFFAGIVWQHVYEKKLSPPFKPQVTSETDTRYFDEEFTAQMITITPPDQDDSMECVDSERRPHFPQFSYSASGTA
Casein kinase I isoform gamma-2 (Homo sapiens), sequence (P78368 whole entry, looked up, canonical isoform): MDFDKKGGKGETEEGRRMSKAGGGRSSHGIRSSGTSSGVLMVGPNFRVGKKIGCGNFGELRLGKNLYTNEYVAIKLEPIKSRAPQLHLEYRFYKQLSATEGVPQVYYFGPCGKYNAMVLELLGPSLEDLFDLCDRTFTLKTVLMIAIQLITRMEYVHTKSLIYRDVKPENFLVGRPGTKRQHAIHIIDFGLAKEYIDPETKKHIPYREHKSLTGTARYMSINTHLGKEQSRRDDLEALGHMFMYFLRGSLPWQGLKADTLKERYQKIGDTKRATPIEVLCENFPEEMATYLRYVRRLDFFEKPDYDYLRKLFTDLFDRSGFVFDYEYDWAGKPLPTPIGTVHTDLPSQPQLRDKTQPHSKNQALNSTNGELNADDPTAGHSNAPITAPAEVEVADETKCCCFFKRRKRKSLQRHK

As for `CC(C)[C@H](NC(=O)c1cc(-c2cnn3cc(-c4ccc(OCCN5CCCCC5)cc4)cnc23)cs1)C(F)(F)F`, the fold change (FC) in [1] was determined as 0; in experiment [3], 0.03; in [4] it was 0; in experiment [5] it was 0.09. For the same compound, the inhibition came to 0% in experiment [2] and 4% in experiment [6].
Consider `O=C(N[C@@H](C1CC1)C(F)(F)F)c1cc(-c2cnn3cc(-c4ccc(F)cc4)cnc23)cs1`, for which the inhibition in experiment [7] came out at 0%; in experiment [10], 20%. Besides, the fold change (FC) in experiment [8] and in experiment [9] was 0 in each case.
As for `CNC(=O)c1ccccc1Oc1nc(Nc2cc(OC)c(OC)c(OC)c2)ncc1Br`, in [11], the fold change (FC) turned out to be 0. Moreover, the inhibition in [12] is 0%.
